Source: PubChem (several laboratories)
Only some compounds are listed: those with a hit (about 6.1% of all), similar ones and a draw of the others.
Measles CPE – compounds protecting cells from measles virus cytopathic effect, primary screen, measles RdRp inhibitor project, single point, MLSMR library, absorbance; Measles virus-infected cells, CPE protection; protection (pct of control), % at 4 µM; 140,000 tested, 1.5% active; AID 841, 2007; in the data active = protection mostly above about 24%, no sharp cut-off; inactive = mostly below about 26%
RAM inhibit – inhibitors of the yeast RAM network, primary screen, dse1pr::URA3 reporter, 5-FOA selection | S. cerevisiae dse1pr::URA3 reporter, 5-FOA growth OD615, 2 d; analog-sensitive cbk1-as2 kinase mutant strain | 190,000 tested, 1.8% active | inhibition, % at 50 µM;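 active = inhibition above a set limit, 3 SD over mean compound inhibition, cut at about 8.4% in these data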;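 note: 0% = DMSO-only wells with no growth and 100% = 10 µM 1-NA-PP1 full growth; inhibition rescues growth on 5-FOA so higher OD means more RAM inhibition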
WT yeast gro inh – growth inhibition of WT strain, primary screen, mitochondrial fusion inhibitor project, WT and mutant strains, chemical genetic | mitochondrial fusion phenotypic screen | inhibition, % at 10 µM | 190,000 tested, 2.1% active | AID 1362, 2008; in the data active = inhibition above about 58%; tested in S. cerevisiae
Yeast lifespan up – compounds extending yeast replicative lifespan, primary screen, S. cerevisiae, OD615; S. cerevisiae growth with nicotinamide; deaD strain in restrictive glucose medium; inhibition of the nicotinamide effect, % at 10 µM; 130,000 tested, 0.68% active;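 active = inhibition above a set limit, placed 3 SD over the median of all compounds, cut at about 26% in these data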;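 note: 0% = nicotinamide-treated wells and 100% = cells grown without nicotinamide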
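Test system: DeaD-strain S. cerevisiae / Buffer or medium: restrictive glucose medium / Also added: nicotinamide 1.5 mM / Doses: one concentration, 10 µM, DMSO 0.25% / Schedule: 48 h at 30 °C / Signal: OD615 measurement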
Yeast growth inh – growth inhibitors of yeast BB579 in restrictive medium, primary screen, yeast lifespan-shortening project, S. cerevisiae; OD615, 48 h; inhibition, % at 10 µM; 140,000 tested, 0.51% active;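 active = inhibition above a set limit, 3 SD over the mean compound inhibition, cut at about 44% in these data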
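Detection: OD615 turbidity measurement; Material: Saccharomyces cerevisiae DeaD strain BB579, replicative lifespan model yeast; Timing: 48 h exposure, 30 °C; Doses: single 10 µM dose; Medium: CSMM-D restrictive synthetic medium containing dextrose (glucose); Controls: amphotericin B at 10 µg/mL as positive control.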
hDAT+cocaine – changed hDAT dopamine uptake under cocaine IC80, either direction, primary screen, cocaine antagonist project, cell-based, LLC-PK1 hDAT, [14C]-dopamine uptake, MLSMR | Sodium-dependent dopamine transporter (Homo sapiens), Q01959 | LLC-PK1 hDAT cells, [14C]-dopamine uptake with cocaine IC80; actives deviate in either direction | B-score at 10 µM | 110,000 tested, 1.3% active | AID 449768, 2010;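 active = Z score or B-score, a plate-position-corrected score, falls beyond the plate's 99.7% confidence bounds, in either direction; inactive = both scores lie inside the 99.7% bounds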;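 note: scored against the spread of the other compound wells on the same plate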
* = called active by the depositor; / = no result shown.

SMILES	Measles CPE	RAM inhibit	WT yeast gro inh	Yeast lifespan up	Yeast growth inh	hDAT+cocaine
CCN(CC)c1ccc(/C=C2/C(=O)N(c3ccc([N+](=O)[O-])cc3)N=C2N2CCOCC2)cc1	7	0	-9	-2	-27	/
COc1ccc(CNC(=O)CSc2nnc(-c3ccc(NC(C)=O)cc3)n2C)cc1	5	1	6	-27	48*	-0.038
CCn1cc(S(=O)(=O)Nc2cc(F)ccc2C)cn1	/	0	-24	/	/	/
O=C(CSc1nc(-c2ccco2)cc(C(F)(F)F)n1)N1CCN(c2ccc(Cl)cc2)CC1	70*	3	28	/	-42	0.67
Brc1cccc2sc(N3CCCC3)nc12	/	0	20	/	/	/
CCOc1ccccc1C(=O)NC(C(=O)Nc1cccnc1)C(C)C (stereo not given)	/	0	-11	/	/	/
Cc1nn(C)cc1C(C(=O)NC1CCCCC1)N(CCc1ccccc1)C(=O)c1cnccn1 (stereo not given)	/	0	6	/	/	/
c1cc2c(cc1C1CCCCC1)c1c3n2CCCNC3CCC1 (stereo not given)	0	-1	91	/	68*	-1.7
CCSC1=N/C(=C\c2cccnc2)C(=O)N1c1ccccc1	24	0	-11	1	-47	/
O=C(O)c1ccc(COc2ccc(Cl)cc2)o1	44	-1	-3	-3	8	1.6
COc1ccc(-c2nnc(SCC(=O)Nc3ccc(C)cc3)n2C)cc1	3	2	-10	-7	-37	0.85
CCc1cc(C(=O)c2ccc(C)cc2)c(NC(=O)CCl)s1	21	9.2*	8	-1	-46	/
COc1ccc(-c2nnn(CC(=O)N(CCN3CCOCC3)C(C(=O)NC3CCCC3)c3ccco3)n2)cc1 (stereo not given)	/	3	-18	/	/	/
CCN1CCN(C(=O)Cn2cnc3sc(C)c(S(=O)(=O)N4CCN(c5ncccn5)CC4)c3c2=O)CC1	/	1	-8	/	/	/
CCOC(=O)N1CCC(NC(=O)c2cc(C(=O)NCc3ccc(F)cc3)ccc2CO)CC1	11	2	8	-2	-24	-0.017
CN1C/C(=C/c2cccnc2)C(=O)/C(=C/c2cccnc2)C1	-1	0	-1	51*	-14	/
CC(C)c1nnc(NC(=O)c2c(O)c3cccc4c3n(c2=O)CCC4)s1	24	0	6	40*	-33	0.29
Cc1ccc(C)c(NC(=S)NCCc2ccc(F)cc2)c1	8	-1	69*	2	-11	/
COc1ccc(S(=O)(=O)N2CCCCCC2)cc1C(=O)OCc1c(C)noc1C	6	2	97*	5	-23	0.91
COc1cc(CNCc2ccccn2)ccc1OCc1cccc(Cl)c1	7	-1	-5	-17	1	1.5
CCOC(=O)C1=C(C)Nc2nc(=S)[nH]n2C1c1ccc(Cl)cc1 (stereo not given)	6	3	-4	62*	-50	-0.7
CC(O)CN1CC(O)=C(c2nc3ccccc3s2)C1=N (stereo not given)	/	1	-1	/	/	/
Cc1c(Cl)ccc2c(C(=O)NCCN3CCCCC3)cc(-c3ccccn3)nc12	/	5	94*	/	/	/
CSc1nc(N)nc(SCCS(=O)(=O)c2ccc(Cl)cc2)c1C#N	78*	7	33	-3	-31	6.1*
COc1ccc(C(=O)OCC(=O)NC(=O)NC2CCCC2)c(OC)c1	/	1	-7	/	/	/
SMILES	Measles CPE	RAM inhibit	WT yeast gro inh	Yeast lifespan up	Yeast growth inh	hDAT+cocaine
N#Cc1c(N)nc2c(c1-c1ccc3c(c1)OCO3)CCc1ccccc1-2	9	2	62*	-6	4	/
CN(C)CCN(C)Cc1ccccc1Sc1cccc2ccccc12	9	-1	50	-5	5	/
Cc1c(Cl)cccc1N=Cc1ccc([N+](=O)[O-])s1	6	-2	26	-30	57*	-0.93
CC1CCCC(C)N1C(=O)COc1ccc(F)cc1 (stereo not given)	/	1	10	/	/	/
CCOCCCNC(=S)N(Cc1ccco1)Cc1cc2cc3c(cc2[nH]c1=O)OCCO3	/	2	14	/	/	/
O=C1CC(N2CCOCC2)C(=O)N1Cc1ccc(N2CCCC2=O)cc1 (stereo not given)	42*	2	2	-5	20	-1.7
